One block for each compound: values may come before it. The source made the active and inactive calls. The calls are words filed in the database; no cut-off is given here.
What was measured:
[1] = tested on: Human immunodeficiency virus 1; assay: Binding affinity to hexameric C-terminal His-tagged HIV1 NL4-3 capsid protein A14C/E45C/W184A/M185A mutant expressed in Escherichia coli BL21 codon plus (DE3)RIL assessed as association rate constant by SPR analysis
Procedure, shortened: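 Disulfide-stabilised CA hexamers, isolated by size exclusion after stepwise βME dialysis, amine-coupled at 100 μg/mL (10mM sodium acetate pH 5.0) to GLH chip; IgG b12 reference surface. 25 °C; running buffer PBS, 3% DMSO, 0.005% polysorbate 20, pH 7.4. One-shot kinetics of 1:4 serial dilutions from 5 or 2 μM, 100 μl/min, 1 min association, up to 5 min dissociation.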

[2] = tested on: Human immunodeficiency virus 1; assay: Antiviral activity against HIV1 NL4-3 Env-deficient pseudotype virus infected in human U87.CD4.CCR5.CXCR4 cells assessed by reduction in viral infection in early stage measured after 48 hrs by luciferase activity based single-round infection assay; type: functional, organism-based
[3] = Cytotoxicity against in human U87.CD4.CCR5.CXCR4 cells assessed as reduction in cell viability measured after 48 hrs by CCK8 assay; type: cell-based; conditions: u87.cd4.ccr5.cxcr4, 48 h
Procedure, shortened: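 U87 cells stably expressing CD4/CCR5 or CD4/CXCR4 were grown in a humidified 5% CO2 atmosphere at 37°C and seeded at 1.2 × 10^4 cells/well 24 h before treatment. Cells were exposed to compound (1mM-0.3μM) or DMSO for 48 h at 37°C, then to CCK-8 for 4 h at 37°C, and absorbance was read at 450 nm. Controls were untreated cells and 0.1% SDS-treated cells.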

[4] = Binding affinity to hexameric C-terminal His-tagged HIV1 NL4-3 capsid protein A14C/E45C/W184A/M185A mutant expressed in Escherichia coli BL21 codon plus (DE3)RIL assessed as dissociation constant by SPR analysis; set-up: species or system Human immunodeficiency virus 1
Procedure, shortened: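 SPR at 25 °C using one-shot kinetics. Disulfide-stabilized CA hexamer was assembled by βME dialysis, isolated by SEC, and amine-coupled to a GLH chip at 100 μg/mL in 10 mM sodium acetate pH 5.0. An IgG b12 surface served as reference. Compound was injected as 1:4 serial dilutions from 5 or 2 μM in PBS with 3% DMSO and 0.005% polysorbate 20, pH 7.4, at 100 μl/min. Association was 1 min and dissociation up to 5 min.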

[5] = Therapeutic index, ratio of CC50 for cytotoxicity against human 87.CD4.CCR5.CXCR4 cells to IC50 for antiviral activity against HIV1 NL4-3 virus in human 87.CD4.CCR5.CXCR4 cells; type: toxicity, cell-based; conditions: read-out: TI
Procedure, shortened: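 U87.CD4.CCR5/CXCR4 cells were seeded 24 h ahead and incubated 48 h at 37°C. Antiviral arm: p24-normalised single-round luciferase pseudovirus (pNL4-3-Luc+R-E− backbone, BG505 Env), luminescence read after lysis. […] Index is CC50 divided by IC50.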

[6] = Half life in human liver microsomes; type: ADME, Microsome
[7] = tested on: Human immunodeficiency virus 1; assay: Binding affinity to C-terminal His-tagged HIV1 NL4-3 capsid protein N57A mutant expressed in Escherichia coli BL21 codon plus (DE3)RIL
[8] = tested on: Human immunodeficiency virus 1; assay: Binding affinity to C-terminal His-tagged HIV1 NL4-3 capsid protein M66A mutant expressed in Escherichia coli BL21 codon plus (DE3)RIL
[9] = tested on: Human immunodeficiency virus 1; assay: Binding affinity to C-terminal His-tagged HIV1 NL4-3 capsid protein K70A mutant expressed in Escherichia coli BL21 codon plus (DE3)RIL
[10] = Human immunodeficiency virus 1, NL4-3, U87.CD4.CCR5.CXCR4, 48 h, read-out: IC50

Structure (SMILES): Cc1[nH]c2ccccc2c1CC(=O)N[C@@H](Cc1ccccc1)C(=O)N(C)c1ccccc1
- Ka [1]: 4.75 10^5/M/s
- IC50 [2, 10]: 80 nM
- CC50 ([3]; read-out: CC50): 66700 nM

- IC50 ([2]; u87.cd4.ccr5.cxcr4): Not Active
Structure (SMILES): CN(C(=O)[C@@H](Cc1ccccc1)NC(=O)Cc1n[nH]c2c(N)cccc12)c1ccc2[nH]ncc2c1
- CC50 [3]: Not Active

Structure (SMILES): CN(C(=O)[C@H](Cc1ccccc1)NC(=O)Cc1c[nH]c2c(N)cccc12)c1ccccc1
- Ka [1]: 4.76 10^5/M/s
- Kd [4]: 139 nM
- IC50 [2, 10]: 62.1 nM
- CC50 ([3]; read-out: CC50): 101000 nM
- selectivity ratio [5]: 1630
- t1/2 [6]: 15.4 min

- IC50 ([2]; u87.cd4.ccr5.cxcr4): Not Active
Structure (SMILES): CN(C(=O)[C@@H](Cc1ccccc1)NC(=O)Cc1c[nH]c2c(N)cccc12)c1ccccc1
- CC50 [3]: Not Active

- IC50 ([2]; u87.cd4.ccr5.cxcr4): Not Active
Structure (SMILES): Cc1[nH]c2ccccc2c1CC(=O)N[C@H](Cc1ccccc1)C(=O)N(C)c1ccccc1
- CC50 [3]: Not Active

- IC50 ([2]; u87.cd4.ccr5.cxcr4): Not Active
Structure (SMILES): Cc1[nH]c2ccccc2c1CC(=O)N[C@H](Cc1ccccc1)C(=O)N(C)c1ccc2[nH]ncc2c1
- CC50 [3]: Not Active

Structure (SMILES): CN(C(=O)[C@H](Cc1ccccc1)NC(=O)Cc1n[nH]c2c(N)cccc12)c1ccc2[nH]ncc2c1
- Ka [1]: 2.86 10^5/M/s
- Kd [4]: 337 nM
- IC50 [2, 10]: 279 nM
- CC50 ([3]; read-out: CC50): 102000 nM
- selectivity ratio [5]: 365
- t1/2 [6]: 102 min

Structure (SMILES): Cc1[nH]c2ccccc2c1CC(=O)N[C@@H](Cc1ccccc1)C(=O)N(C)c1ccc2[nH]ncc2c1
- Ka [1]: 4.37 10^5/M/s
- Kd [4]: 25 nM
- IC50 [2, 10]: 20.6 nM
- CC50 ([3]; read-out: CC50): 46900 nM
- selectivity ratio [5]: 2280
- t1/2 [6]: 1 min

Structure (SMILES): CN(C(=O)C(Cc1ccccc1)NC(=O)Cc1c[nH]c2c(N)cccc12)c1ccccc1 (racemic)
- Ka [1]: 5.62 10^5/M/s
- Kd [4]: 189 nM
- IC50 [2, 10]: 97.2 nM
- CC50 ([3]; read-out: CC50): 83500 nM
- selectivity ratio [5]: 859
- Activity [7]: inactive
- Activity [8]: inactive
- Activity [9]: inactive

Structure (SMILES): CN(C(=O)C(Cc1ccccc1)NC(=O)Cc1n[nH]c2c(N)cccc12)c1ccc2[nH]ncc2c1 (racemic)
- Ka [1]: 2.2 10^5/M/s
- Kd [4]: 494 nM
- IC50 [2, 10]: 2420 nM
- CC50 ([3]; read-out: CC50): 415000 nM
- selectivity ratio [5]: 171
- Activity [7]: inactive
- Activity [8]: inactive
- Activity [9]: inactive

Structure (SMILES): Cc1[nH]c2ccccc2c1CC(=O)NC(Cc1ccccc1)C(=O)N(C)c1ccc2[nH]ncc2c1 (racemic)
- Ka [1]: 2.75 10^5/M/s
- Kd [4]: 43.9 nM
- IC50 [2, 10]: 38.3 nM
- CC50 ([3]; read-out: CC50): 76900 nM
- selectivity ratio [5]: 2010
- Activity [7]: inactive
- Activity [8]: inactive
- Activity [9]: inactive

Structure (SMILES): Cc1[nH]c2ccccc2c1CC(=O)NC(Cc1ccccc1)C(=O)N(C)c1ccccc1 (racemic)
- Ka [1]: 3.07 10^5/M/s
- IC50 [2, 10]: 55.5 nM
- CC50 ([3]; read-out: CC50): 36800 nM
- Activity [7]: inactive
- Activity [8]: inactive
- Activity [9]: inactive

Reference: ChEMBL document CHEMBL5053482, “Rapid Optimization of the Metabolic Stability of a Human Immunodeficiency Virus Type-1 Capsid Inhibitor Using a Multistep Computational Workflow” (J Med Chem, 2021)
